Columns and labels:
K562 = test: Growth inhibition of human K562 cells; format: functional
IGROV-1 = test: Growth inhibition of human IGROV1 cells; format: functional
HCT-116 = test: Growth inhibition of human HCT116 cells; format: functional
[1] = Growth inhibition of human […] cells; format: functional
HOP-62 = test: Growth inhibition of human HOP62 cells; format: functional
M14 = test: Growth inhibition of human M14 cells; format: functional
CCRF-CEM = test: Growth inhibition of human CCRF-CEM cells; format: functional
MOLT-4 = test: Growth inhibition of human MOLT4 cells; format: functional
UO-31 = test: Growth inhibition of human UO31 cells; format: functional
In short: (§1)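 Tested at the NCI in its human disease-oriented in vitro screen of 60 tumour cell lines, following the Monks et al. methods. Activity is expressed as GI50, given as log molar values.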

NCI-H322M = test: Growth inhibition of human NCI-H322M cells; format: functional
SNB-75 = test: Growth inhibition of human SNB75 cells; format: functional; in short: as §1
DLD-1 = test: Growth inhibition of human DLD1 cells; format: functional
HOP-92 = test: Growth inhibition of human HOP92 cells; format: functional
HT-29 = test: Growth inhibition of human HT29 cells; format: functional
SK-MEL-28 = test: Growth inhibition of human SK-MEL-28 cells; format: functional; in short: as §1
Malme-3M = test: Growth inhibition of human MALME-3M cells; format: functional
NCI-H522 = test: Growth inhibition of human NCI-H522 cells; format: functional
HCT-15 = test: Growth inhibition of human HCT15 cells; format: functional
SK-MEL-5 = test: Growth inhibition of human SK-MEL-5 cells; format: functional; in short: as §1
XF498 = test: Growth inhibition of human XF498 cells; format: functional; in short: as §1
[2] = Growth inhibition of human HL60(TB) cells; format: functional, HL-60(TB); conditions: HL-60
KM12 = test: Growth inhibition of human KM12 cells; format: functional
DMS-273 = test: Growth inhibition of human DMS273 cells; format: functional
NCI-H460 = test: Growth inhibition of human NCI-H460 cells; format: functional
TK-10 = test: Growth inhibition of human TK10 cells; format: functional; in short: as §1
U-251 = test: Growth inhibition of human U251 cells; format: functional; in short: as §1
A549 = test: Growth inhibition of human A549 cells; format: functional
LOX IMVI = test: Growth inhibition of human LOX IMVI cells; format: functional
HCC 2998 = test: Growth inhibition of human HCC2998 cells; format: functional
[3] = Growth inhibition of human OVACR5 cells; format: functional
COLO 205 = test: Growth inhibition of human COLO205 cells; format: functional
SR = test: Growth inhibition of human SR cells; format: functional; in short: as §1
SK-OV-3 = test: Growth inhibition of human SK-OV-3 cells; format: functional; in short: as §1
NCI-H226 = test: Growth inhibition of human NCI-H226 cells; format: functional
[4] = Growth inhibition of human DMS144 cells; format: functional
SW-620 = test: Growth inhibition of human SW620 cells; format: functional; in short: as §1
ACHN = test: Growth inhibition of human ACHN cells; format: functional
UACC-62 = test: Growth inhibition of human UACC62 cells; format: functional; in short: as §1
KM-20L2 = test: Growth inhibition of human KM20L2 cells; format: functional
[5] = Growth inhibition of human OVACR8 cells; format: functional
SN12C = test: Growth inhibition of human SN12C cells; format: functional; in short: as §1
RXF 393 = test: Growth inhibition of human […] cells; format: functional
[6] = Growth inhibition of human LXFL529 cells; format: functional; conditions: LXFL 529
[7] = Growth inhibition of human OVACR4 cells; format: functional
SK-MEL-2 = test: Growth inhibition of human SK-MEL-2 cells; format: functional; in short: as §1
[8] = Growth inhibition of human RPMI8266 cells; format: functional
SF-268 = test: Growth inhibition of human SF268 cells; format: functional; in short: as §1
SNB-19 = test: Growth inhibition of human SNB19 cells; format: functional; in short: as §1
M19-MEL = test: Growth inhibition of human M19-MEL cells; format: functional
SF-539 = test: Growth inhibition of human SF539 cells; format: functional; in short: as §1
PC-3 = test: Growth inhibition of human PC3 cells; format: functional
CAKI-1 = test: Growth inhibition of human CAKI1 cells; format: functional
MDA-N = test: Growth inhibition of human MDA-N cells; format: functional
DU-145 = test: Growth inhibition of human DU145 cells; format: functional
MDA-MB-231 = test: Growth inhibition of human MDA-MB-231 cells; format: functional
NCI-H23 = test: Growth inhibition of human NCI-H23 cells; format: functional
MCF7 = test: Growth inhibition of human MCF7 cells; format: functional
BT-549 = test: Growth inhibition of human BT549 cells; format: functional
786-0 = test: Growth inhibition of human 786-0 cells; format: functional
HOP-18 = test: Growth inhibition of human HOP18 cells; format: functional
[9] = Growth inhibition of human MCF7/ADR-RES cells; format: functional; conditions: NCI/ADR-RES
Hs-578T = test: Growth inhibition of human HS578T cells; format: functional
T47D = test: Growth inhibition of human T47D cells; format: functional; in short: as §1
MDA-MB-435 = test: Growth inhibition of human MDA-MB-435 cells; format: functional
EKVX = test: Growth inhibition of human EKVX cells; format: functional
A498 = test: Growth inhibition of human A498 cells; format: functional
UACC-257 = test: Growth inhibition of human UACC257 cells; format: functional; in short: as §1
SF-295 = test: Growth inhibition of human SF295 cells; format: functional; in short: as §1

Measured: GI50

Cc1cc2c(cc1O)[nH]c1cc3c(cc12)C=CC(C)(C)O3
19.5 µM: M19-MEL
6.76 µM: HCC 2998 | UACC-62 | SF-268
4.57 µM: [5]
9.12 µM: [8]
10.7 µM: [4]
13.2 µM: NCI-H322M
11.2 µM: SNB-75
22.9 µM: IGROV-1
19.1 µM: NCI-H226
8.71 µM: HCT-15
10 µM: Malme-3M
5.37 µM: NCI-H460
6.92 µM: [2]
14.5 µM: SK-MEL-28
10.5 µM: [7]
25.1 µM: K562 | XF498 | TK-10 | COLO 205 | SK-OV-3 | SK-MEL-2 | SNB-19
12.9 µM: HCT-116 | DLD-1
20 µM: CCRF-CEM
7.24 µM: [1]
4.9 µM: RXF 393
5.25 µM: KM12
8.32 µM: NCI-H522
7.94 µM: HOP-62
9.33 µM: ACHN | KM-20L2 | [6]
6.46 µM: A549 | SR
5.01 µM: DMS-273
6.31 µM: SN12C
7.59 µM: SW-620
3.98 µM: LOX IMVI
11.7 µM: HT-29
9.77 µM: HOP-92
0.00324 µM: MOLT-4
17.8 µM: [3]
4.07 µM: SF-539
17.4 µM: SK-MEL-5
6.03 µM: M14 | U-251
11.5 µM: UO-31

COc1cc(C(=O)O)cc2c1[nH]c1ccccc12 [MUKOEIC ACID]
not listed: XF498
25.1 µM: all other assays above

From ChEMBL document CHEMBL1142636 (2000)
